“And” between values parts separate entries of the source, which are not always exact repeats. Equal values may be shown once.
What was measured:
[1] = test system: Nucleic Acid; assay: Percentage inhibition of cellular protein-DNA complex formation; format: functional; settings: Homo sapiens
[2] = target: T1, DNA topoisomerase II (Homo sapiens) (UniProt P11388+Q02880); assay: 50% inhibition of human DNA topoisomerase II; format: protein assay
[3] = test system: KB; assay: Cytotoxicity against KB cells after a 3 day incubation; format: functional, Homo sapiens; settings: Homo sapiens, KB, 72 h; read-out: ID50 (the source's name)
In short: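 KB cells (parental ATCC line and resistant variants) exposed to drug at five concentrations […] for 3 days. ID50 is the concentration giving 50% reduction in cell number, derived from the degree of inhibition at the five concentrations.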

[4] = test system: Tumor Cell line; assay: Drug molar concentration required to inhibit 50% of human tumor cell growth; format: functional; settings: Homo sapiens, Tumor Cell line
In short: (§1)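 NCI panel of 54 human tumor lines from eight cancer types, mostly seeded at 20 000 cells/well. Cells were preincubated 24 h without drug, then exposed to five 10-fold dilutions for 48 h, fixed and stained with sulforhodamine B, and read spectrophotometrically. Versus control, GI50 (50% growth inhibition), TGI (0% growth) and LC50 (−50% growth) were calculated; mean graph midpoints average all lines.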

[5] = test system: Tumor Cell line; assay: Drug concentration required to inhibit total cell growth; format: functional, Homo sapiens; settings: read-out: Log TGI (converted); in short: as §1
[6] = target: T1, DNA topoisomerase II (Homo sapiens); assay: inhibition of human DNA topoisomerase II; format: protein assay

Row | SMILES | Complex formation [1] | ID50 [2] [µM] | other results
1 | COc1cc([C@@H]2c3cc4c(cc3[C@@H](Nc3ccc(C(=O)O)cc3)[C@H]3COC(=O)[C@H]23)OCO4)cc(OC)c1O [listing 1 of 2 here] | > 6.9% and 1.9% | > 100 | –
2 | COc1cc([C@@H]2c3cc4c(cc3[C@@H](Nc3ccc(C(=O)O)cc3)[C@H]3COC(=O)[C@H]23)OCO4)cc(OC)c1O [listing 2 of 2 here] | – | – | IC50 [3]: > 4 µM; GI50 [4]: 8.51 µM; TGI [5]: 15.8 µM
3 | COc1cc([C@@H]2c3cc4c(cc3[C@@H](NCCN3CCCCC3)[C@H]3COC(=O)[C@H]23)OCO4)cc(OC)c1O | 183% and 190% | – | ID50 [6]: 50 µM and 25 µM
4 | COc1cc([C@@H]2c3cc4c(cc3[C@@H](NCCN3CCOCC3)[C@H]3COC(=O)[C@H]23)OCO4)cc(OC)c1O | – | 50 | –
5 | COc1cc([C@@H]2c3cc4c(cc3[C@@H](NCCCN(C)C)[C@H]3COC(=O)[C@H]23)OCO4)cc(OC)c1O | 179% and 186% | 25 | –

From ChEMBL document CHEMBL1127326, “Antitumor agents. 148. Synthesis and biological evaluation of novel 4 beta-amino derivatives of etoposide with better pharmacological profiles” (1994)
